Measurements collected from several papers.
Compare with care: the assays were run in different laboratories.
Target: Tau-tubulin kinase 1 (TTBK1, Homo sapiens, UniProt Q5TCY1)
Read-out: enzyme activity
Action: inhibitor

SMILES | test | conditions | quantity | result
Cc1ccc(C(=O)NCc2ccsc2)cc1C#Cc1cn(C(C)C)c2ncnc(N)c12 | – | 1 µM | activity vs control | 104%
COc1cc(/C=C/C(=O)CC(=O)/C=C/c2ccc(O)c(OC)c2)ccc1O | – | 1 µM | activity vs control | 102%
COc1cc(Cl)c(C(=O)N[C@@H](CN[C@H]2CC[C@@H](N)CC2)Cc2ccc(C#N)cc2)cc1-c1ccc(CN[C@H](C)c2ccc(C)cc2)o1 | – | 1 µM | remaining activity | 99%
Cc1sc(C(=O)NC2COC2)cc1-n1cc(NC(=O)Nc2c(F)cccc2Cl)cn1 | – | 10 µM | remaining activity | 113%
CN1CC(Oc2cnc(C#N)cc2-c2ccn3nc(NC(=O)C4CC4)cc3c2)C1 | – | 1 µM | inhibition | 1%
CC(C)(O)[C@H]1CC[C@H](Nc2ccc3ncc(-c4cccc(C(F)(F)F)c4)n3n2)CC1 | – | 1 µM | remaining activity | 95.8%
O=C(Nc1cnn(-c2csc(C(=O)NC3COC3)c2)c1)Nc1c(F)cccc1Cl | – | 5 µM | remaining activity | 82.3%
COc1cc(Nc2cnc(C#N)c(O[C@H](C)CN(C)C)n2)ncc1-c1cnn(C)c1 | radiometric | 1 µM | remaining activity | 98%
